Experimental data gathered from unrelated publications.
Effect on: binding

CC#CC(=O)N1CC[C@@H](n2cc(-c3ccc(Oc4c(F)cccc4F)cc3)c3c(N)n[nH]c(=O)c32)C1  Kd (Tyrosine-protein kinase TXK (TXK, Homo sapiens, UniProt P42681); competition with immobilised ligand): 0.136 µM
Cc1cc(Nc2cc3ncccc3c(N[C@@H]3C[C@H]4CC[C@@H](C3)N4CCC#N)n2)n[nH]1  Kd (Serine/threonine-protein kinase 16 (STK16, Homo sapiens, UniProt O75716); competition with immobilised ligand): 0.11 µM
Cc1cnc(-c2ccc(-c3ccc(NC(=O)Nc4c(F)cc(F)cc4F)cc3F)c3c2C(=O)NC3)[nH]1  Kd (Cytoplasmic tyrosine-protein kinase BMX (BMX, Homo sapiens, UniProt P51813); competition with immobilised ligand): 0.014 µM
[N-]=[N+]=N[C@@H]1[C@H](O)[C@@H](CO)O[C@H]1n1ccc(N)nc1=O  Kd (UCK1 (Homo sapiens, UniProt Q9HA47); fluorescence): 0.0657 µM
Nc1ncnc2c1ncn2[C@@H]1O[C@H](COP(=O)(O)O)[C@@H](O)[C@H]1O  Kd (Adenylosuccinate lyase (ADSL, Homo sapiens, UniProt P30566, R303C); ITC): 130 µM
NC(=O)C1=CN([C@@H]2O[C@H](COP(=O)(O)OP(=O)(O)OC[C@H]3O[C@@H](n4cnc5c(N)ncnc54)[C@H](OP(=O)(O)O)[C@@H]3O)[C@@H](O)[C@H]2O)C=CC1  Kd (ZMO1885 (Zymomonas mobilis, UniProt Q5NLA1, Y343W)): 702 µM
CCCC[C@@H]1NC(=O)[C@H](Cc2ccc(O)cc2)NC(=O)[C@@H]2CCCN2C(=O)[C@H](CC(=O)O)NC(=O)[C@H](C)NC(=O)[C@H](Cc2ccccc2)NC(=O)[C@@H]2CSCCC(=O)N3CN(CN(C3)C(=O)CCSC[C@@H](C(=O)N[C@@H](CNC(=O)CCc3cn(CCOCCOCCOCCOCCOCCOCCOCCOCCOCCOCCOCCOCCC(=O)NCCC(=O)N(C)CC(=O)N(C)CC(=O)N(C)CC(=O)N(C)CC(=O)N(C)CC(=O)N(C)CC(=O)N(C)CC(=O)N(C)CC(=O)N(C)CC(=O)N(C)CC(=O)NCCCC[C@@H]4NC(=O)[C@H](Cc5cccc6ccccc56)NC(=O)[C@@H]5CCCN5C(=O)[C@@H](NC(C)=O)CSCCC(=O)N5CN6CN(C5)C(=O)CCSC[C@H](NC4=O)C(=O)N[C@@H](CCSC)C(=O)N[C@@H](CCCCNC(=N)N)C(=O)N[C@@H](CC(=O)O)C(=O)N[C@@H](Cc4c[nH]c5ccccc45)C(=O)N[C@@H](CO)C(=O)N[C@@H]([C@@H](C)O)C(=O)N4CCC[C@H]4C(=O)N4C[C@H](O)C[C@H]4C(=O)N[C@@H](Cc4c[nH]c5ccccc45)C(=O)N[C@H](C(N)=O)CSCCC6=O)nn3)C(N)=O)NC1=O)C(=O)CCSC[C@H](NC(C)=O)C(=O)N[C@@H](CC(C)(C)C)C(=O)N1CCC[C@H]1C(=O)N[C@@H](CCC(=O)O)C(=O)N[C@H](C)C(=O)N1CCC[C@H]1C(=O)N[C@@H](Cc1ccc(O)cc1)C(=O)N2  Kd (Nectin-4 (Homo sapiens, UniProt Q96NY8); SPR): 0.002 µM
CCC(=O)N1CCC(C(=O)NCC(=O)N2CCN(c3nc(-c4cnc(N)nc4C(F)F)nc(N4CCOCC4)n3)CC2)CC1  Kd (Phosphatidylinositol 4-phosphate 3-kinase C2 domain-containing subunit beta (PIK3C2B, Homo sapiens, UniProt O00750); competition with immobilised ligand): 0.085 µM
